PubChem BioAssay AID624268 (The Scripps Research Institute Molecular Screening Center, 2012)
About 1,500 (0.42%) of roughly 360,000 compounds were called active.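 How the source made its calls: active means inhibition above a per-plate cutoff of the control wells' mean inhibition plus 3 SD (cut at about 5.5% in these data); inactive means the rest.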 The full list was thinned out, with actives kept by preference.

Test system: methionyl-tRNA synthetase (Trypanosoma brucei brucei)
Test: inhibition of trypanosome methionyl-tRNA synthetase – biochemical, luminescence, primary screen (AID 624268);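 further: 0% = DMSO wells median and 100% = median of wells with control inhibitor compound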
Conditions: purified T. brucei MetRS, ATP depletion, Kinase-Glo luminescence; at 11.9 µM; hits give high values
How it was run: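 Dosing: 11.9 µM single point; system: parasite MetRS enzyme; technique: luminescence of leftover ATP; times: 15 min enzyme-compound preincubation, 2 h reaction, 10 min detection, 25 °C; replicates: each compound tested once; read-out basis: percent inhibition relative to median high and low control wells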

inhibition, inactive:
O=C(NCCOc1ccccc1F)Nc1ccc(Br)cc1 2.66%
CCN(CC)C(=O)Cn1cc(S(=O)(=O)CC(=O)NCc2ccc3c(c2)OCO3)c2ccccc21 -0.63%
CN(CC(=O)NCCc1ccc(S(N)(=O)=O)cc1)CC(=O)Nc1ccc(Cl)cc1 -0.04%
Cc1cc(/C=N/n2cnnc2)c(C)n1-c1ccc2ncccc2c1 0.03%
COCCn1c(SC(C)C(=O)NC2CC2)nnc1-c1cccc(C)c1 (stereo unspecified) -0.37%
O=C(Oc1cccc(N2C(=O)C3C4c5ccccc5C(c5ccccc54)C3C2=O)c1)c1ccco1 (stereo unspecified) 0.29%
COCCN1C(=O)N(c2ccc(Cl)cc2)C(=O)C1CC(=O)Nc1cc(OC)cc(OC)c1 (stereo unspecified) 0.28%
Cn1c(=O)c2c(nc(N3CCOCC3)n2CCNC2=NCCC2)n(C)c1=O 0.1%
O=C(ON=C1CCN(S(=O)(=O)c2ccccc2)CC1)c1ccc(Cl)cc1 -0.24%
COc1ccc(CCN2CC(C(=O)OCC(=O)NCc3ccccc3Cl)CC2=O)cc1OC (stereo unspecified) 0.43%
CSCC[C@H](NC(=O)NCc1cccs1)C(=O)O 2.05%
Cc1ccc(CCCOC(=O)C[N+]2(C)CCCC2)cc1 -0.15%
CCOc1ccc(NC(=O)CC2C(=O)N(c3ccccc3)C(=O)N2CCOC)cc1 (stereo unspecified) 0.31%
O=C(CCC1CCCCC1)Nc1cc(C(F)(F)F)ccc1N1CCOCC1 0.04%
CCc1ccc(S(=O)(=O)NCC(O)COc2ccc(OC)cc2)cc1 (stereo unspecified) -0.05%
CC(C)NC(=O)c1ccc(Sc2ccccc2)c([N+](=O)[O-])c1 -1.54%
O=S(=O)(NCc1cccnc1)c1ccc(Cl)nc1 -1.09%
COc1ccc(NC(=O)CSc2nnc(Cc3ccccc3)c(=O)n2N)cc1 -0.2%
Cc1nn(C)c(Oc2ccc(Cl)cc2)c1C=O -0.76%
CC1(C(=O)NS(=O)(=O)c2cccc(OC(F)F)c2)CCN1C(=O)C1CC1 (stereo unspecified) -0.2%
COc1cccc(NC(=O)N2CCC(NC(=O)C(Cc3cccc(C)c3)NC(C)=O)CC2)c1 (stereo unspecified) -0.33%
CCOC(=O)c1cccc(NC(=O)CCc2c(C)nc3ncnn3c2C)c1 -0.04%
O=C(c1ccc(NS(=O)(=O)c2ccc3[nH]c(=O)[nH]c3c2)cc1)N1CCCCC1 -0.5%
COc1ccc2[nH]c3nc(SCC(=O)NC4CC4)nnc3c2c1 0.12%
O=CN1CCN(C2CC(=O)N(c3ccc4c(c3)OCO4)C2=O)CC1 (stereo unspecified) -2.06%
OCCC1CN(Cc2cccn2-c2nccs2)CCN1CCc1ccccc1 (stereo unspecified) -0.69%
COC(=O)[C@@]12C[C@@H](CC(=O)N3CCC(c4ccccc4)CC3)C(=O)N(Cc3ccccc3)C1=CCC(C)(C)C2 -0.7%
COC(=O)CCSc1cc([N+](=O)[O-])cc2c1c(C1OCCS1)nn2-c1ccccc1 (stereo unspecified) -0.2%
CCOc1ccc(NC(=O)N2CC=C(n3c(=O)[nH]c4ccccc43)CC2)cc1 -0.02%
O=C(Nc1ccccc1)c1ccccc1Br 0.92%
Cc1ccc(N(C(=O)C(F)(F)F)C(C(=O)NC2CCCCC2)c2ccncc2)cc1C (stereo unspecified) -0.39%
Cc1ccn2c(=O)nc(SCC(=O)NCc3ccc(F)cc3)nc2c1 -0.43%
CCOc1ccc(NC(=O)CSc2nc3c(c(=O)n2-c2ccccc2OC)SCC3)cc1 -0.23%
CCCCc1ccc(S(=O)(=O)NC(=O)C2(C)CCN2C(=O)c2c(C)noc2C)cc1 (stereo unspecified) -0.38%
Cc1cc(C)cc(NC(=O)CSc2ccccc2)c1 -0.78%
CCCC(NC(=O)c1ccco1)c1nc2ccccc2[nH]1 (stereo unspecified) 0.25%
O=C(CN1C(=O)CC(c2ccccc2)S(=O)(=O)c2ccccc21)NC1CCCC1 (stereo unspecified) -0.4%

inhibition, active:
O=C(CC(=O)Nc1ccc(Cl)c(Cl)c1)N/N=C/c1ccc(O)cc1 10.6%
O=S(=O)(NCc1ccc(Cl)cc1Cl)c1cccs1 18.5%
CCCCCCCC[n+]1cccc(C(=O)N2c3c(nc(N)[nH]c3=O)NC(C)C2C)c1 (stereo unspecified) 14.2%
Clc1ccccc1SCc1nc2ccccc2[nH]1 7.72%
c1ccc(CN=C2Nc3ccccc3CS2)nc1 11.2%
O=C(Nc1cccc([N+](=O)[O-])c1)N1CCc2ccccc2C1 7.11%
COC(=O)CN1C(=S)N(c2ccccc2)C(=O)C1CC(=O)Nc1ccc(Cl)cc1 (stereo unspecified) 12%
c1ccc2cc3c(NCCN4CCOCC4)ccnc3cc2c1 34.1%
O=C(CSc1nc2ccccc2[nH]1)N/N=C/C=C\c1ccccc1[N+](=O)[O-] 9.68%
